Experimental data from ChEMBL document CHEMBL2417469, “Synthesis of novel analogs of 2-pyrazoline obtained from [(7-chloroquinolin-4-yl)amino]chalcones and hydrazine as potential antitumor and antimalarial agents” (Eur J Med Chem, 2013).

Columns and labels:
Format in all cases: functional
SK-OV-3 = assay: Cytotoxicity against human SKOV3 cells after 48 hrs by SRB assay; settings: SK-OV-3, 48 h
In short: (§1)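 NCI 60-cell-line screen. Cells preincubated 24 h at 37 °C, 5% CO2; time-zero plates TCA-fixed. Compounds dissolved in DMSO and tested at five concentrations (100, 10, 1.0, 0.1, 0.01 µM) for 48 h continuous exposure. Adherent cells fixed with cold TCA (10% final), then SRB stained; absorbance at 515 nm. GI50, TGI and LC50 calculated from growth relative to time-zero and untreated controls.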

OVCAR-8 = assay: Cytotoxicity against human OVCAR8 cells after 48 hrs by SRB assay; settings: OVCAR-8, 48 h; in short: as §1
PC-3 = assay: Cytotoxicity against human PC3 cells after 48 hrs by SRB assay; settings: PC-3, 48 h; in short: as §1
RXF 393 = assay: Cytotoxicity against human RXF393 cells after 48 hrs by SRB assay; settings: RXF 393, 48 h; in short: as §1
IGROV-1 = assay: Cytotoxicity against human IGROV1 cells after 48 hrs by SRB assay; settings: IGROV-1, 48 h; in short: as §1
HOP-92 = assay: Cytotoxicity against human HOP92 cells after 48 hrs by SRB assay; settings: HOP-92, 48 h; in short: as §1
A498 = assay: Cytotoxicity against human A498 cells after 48 hrs by SRB assay; settings: A498, 48 h; in short: as §1
Hs-578T = assay: Cytotoxicity against human Hs578T cells after 48 hrs by SRB assay; in short: as §1
MCF7 = assay: Cytotoxicity against human MCF7 cells after 48 hrs by SRB assay; settings: MCF7, 48 h; in short: as §1
DU-145 = assay: Cytotoxicity against human DU145 cells after 48 hrs by SRB assay; settings: DU-145, 48 h; in short: as §1
SR = assay: Cytotoxicity against human SR cells after 48 hrs by SRB assay
In short: (§2)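 NCI 60-cell screen. Cells grew 24 h (37 °C, 5% CO2) before compound was added. Compounds were in DMSO and diluted in medium with gentamicin, then tested at five levels (100, 10, 1.0, 0.1, 0.01 µM) with 48 h continuous exposure. Adherent cells were fixed with TCA (10% final) and stained with 0.4% SRB, absorbance read at 515 nm. A time-zero plate was included. LC50 is the concentration giving 50% loss of protein relative to time zero.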

SNB-19 = assay: Cytotoxicity against human SNB19 cells after 48 hrs by SRB assay; settings: SNB-19, 48 h; in short: as §2
HCT-15 = assay: Cytotoxicity against human HCT15 cells after 48 hrs by SRB assay; settings: HCT-15, 48 h; in short: as §1
MDA-MB-435 = assay: Cytotoxicity against human MDA-MB-435 cells after 48 hrs by SRB assay; settings: MDA-MB-435, 48 h; in short: as §1
KM12 = assay: Cytotoxicity against human KM12 cells after 48 hrs by SRB assay; settings: KM12, 48 h; in short: as §1
CAKI-1 = assay: Cytotoxicity against human Caki1 cells after 48 hrs by SRB assay; settings: CAKI-1, 48 h; in short: as §1
MDA-MB-468 = assay: Cytotoxicity against human MDA-MB-468 cells after 48 hrs by SRB assay; settings: MDA-MB-468, 48 h; in short: as §1
Malme-3M = assay: Cytotoxicity against human MALME-3M cells after 48 hrs by SRB assay; in short: as §1
SF-539 = assay: Cytotoxicity against human SF539 cells after 48 hrs by SRB assay; settings: SF-539, 48 h; in short: as §1
LOX IMVI = assay: Cytotoxicity against human LOXIMVI cells after 48 hrs by SRB assay; in short: as §1
HT-29 = assay: Cytotoxicity against human HT-29 cells after 48 hrs by SRB assay; settings: HT-29, 48 h; in short: as §1
A549 = assay: Cytotoxicity against human A549/ATCC cells after 48 hrs by SRB assay; settings: A549, 48 h; in short: as §1
M14 = assay: Cytotoxicity against human M14 cells after 48 hrs by SRB assay; settings: M14, 48 h; in short: as §1
HCC 2998 = assay: Cytotoxicity against human HCC2998 cells after 48 hrs by SRB assay; settings: HCC 2998, 48 h; in short: as §1
786-0 = assay: Cytotoxicity against human 786-0 cells after 48 hrs by SRB assay; settings: 786-0, 48 h; in short: as §1
UO-31 = assay: Cytotoxicity against human UO31 cells after 48 hrs by SRB assay; settings: UO-31, 48 h; in short: as §2
CCRF-CEM = assay: Cytotoxicity against human CCRF-CEM cells after 48 hrs by SRB assay; in short: as §1
OVCAR-4 = assay: Cytotoxicity against human OVCAR4 cells after 48 hrs by SRB assay; settings: OVCAR-4, 48 h; in short: as §1
MDA-MB-231 = assay: Cytotoxicity against human MDA-MB-231 cells after 48 hrs by SRB assay; settings: MDA-MB-231, 48 h; in short: as §1
SK-MEL-2 = assay: Cytotoxicity against human SK-MEL-2 cells after 48 hrs by SRB assay; settings: SK-MEL-2, 48 h; in short: as §1
NCI-H226 = assay: Cytotoxicity against human NCI-H226 cells after 48 hrs by SRB assay; settings: NCI-H226, 48 h; in short: as §1
HCT-116 = assay: Cytotoxicity against human HCT116 cells after 48 hrs by SRB assay; settings: HCT-116, 48 h; in short: as §1
UACC-62 = assay: Cytotoxicity against human UACC62 cells after 48 hrs by SRB assay; settings: UACC-62, 48 h; in short: as §2
U-251 = assay: Cytotoxicity against human U251 cells after 48 hrs by SRB assay; settings: U-251, 48 h; in short: as §2
SK-MEL-28 = assay: Cytotoxicity against human SK-MEL-28 cells after 48 hrs by SRB assay; settings: SK-MEL-28, 48 h; in short: as §1
SF-268 = assay: Cytotoxicity against human SF268 cells after 48 hrs by SRB assay; settings: SF-268, 48 h; in short: as §1
[1] = read-out: LC50 (the source's name)

COc1ccc(C2CC(c3cccc(Nc4ccnc5cc(Cl)ccc45)c3)=NN2C=O)cc1 (configuration not stated)
GI50 (SK-OV-3): 700 nM | LC50 (concentration killing 50% of cells) (SK-OV-3): > 100000 nM | GI50 (OVCAR-8): 950 nM | LC50 (50% net cell kill) (OVCAR-8): > 100000 nM | GI50 (PC-3): 850 nM | LC50 (PC-3): > 100000 nM | GI50 (RXF 393): 850 nM | LC50 (concentration killing 50% of cells) (RXF 393): > 100000 nM | GI50 (IGROV-1): 1440 nM | LC50 (concentration killing 50% of cells relative to time zero) (IGROV-1): > 100000 nM | GI50 (HOP-92): > 100000 nM | LC50 (concentration killing 50% of cells) (HOP-92): > 100000 nM | GI50 (A498): 260 nM | CC50 (A498; [1]): > 100000 nM | GI50 (Hs-578T): 360 nM | LC50 (50% net cell kill) (Hs-578T): > 100000 nM | GI50 (MCF7): 370 nM | CC50 (MCF7; [1]): > 100000 nM | GI50 (DU-145): 1350 nM | LC50 (concentration killing 50% of cells) (DU-145): > 100000 nM | GI50 (SR): 240 nM | LC50 (SR): > 100000 nM | GI50 (SNB-19): 870 nM | LC50 (SNB-19): > 100000 nM | GI50 (HCT-15): 440 nM | LC50 (concentration killing 50% of cells relative to time zero) (HCT-15): > 100000 nM | GI50 (MDA-MB-435): 140 nM | LC50 (MDA-MB-435): > 100000 nM | GI50 (KM12): 440 nM | LC50 (concentration killing 50% of cells) (KM12): > 100000 nM | GI50 (CAKI-1): 330 nM | LC50 (CAKI-1): 100000 nM | GI50 (MDA-MB-468): 210 nM | LC50 (MDA-MB-468): > 100000 nM | GI50 (Malme-3M): 740 nM | LC50 (Malme-3M): > 100000 nM | GI50 (SF-539): 610 nM | CC50 (SF-539; [1]): 66200 nM | GI50 (LOX IMVI): 580 nM | LC50 (LOX IMVI): 6700 nM | GI50 (HT-29): 340 nM | LC50 (HT-29): > 100000 nM | GI50 (A549): 570 nM | CC50 (A549; [1]): > 100000 nM | GI50 (M14): 400 nM | CC50 (M14; [1]): > 100000 nM | GI50 (HCC 2998): 1320 nM | LC50 (HCC 2998): > 100000 nM | GI50 (786-0): 530 nM | LC50 (786-0): > 100000 nM | GI50 (UO-31): 850 nM | LC50 (UO-31): > 100000 nM | GI50 (CCRF-CEM): 680 nM | LC50 (concentration killing 50% of cells relative to time zero) (CCRF-CEM): > 100000 nM | GI50 (OVCAR-4): 890 nM | LC50 (OVCAR-4): > 100000 nM | GI50 (MDA-MB-231): 3190 nM | LC50 (concentration killing 50% of cells present at time zero) (MDA-MB-231): > 100000 nM | GI50 (SK-MEL-2): 490 nM | LC50 (SK-MEL-2): > 100000 nM | GI50 (NCI-H226): 41600 nM | LC50 (50% lethal concentration) (NCI-H226): > 100000 nM | GI50 (HCT-116): 380 nM | LC50 (HCT-116): 38100 nM | GI50 (UACC-62): 670 nM | CC50 (UACC-62; [1]): > 100000 nM | GI50 (U-251): 450 nM | CC50 (U-251; [1]): 41800 nM | GI50 (SK-MEL-28): 960 nM | CC50 (SK-MEL-28; [1]): > 100000 nM | GI50 (SF-268): 2560 nM | LC50 (SF-268): > 100000 nM
